Experimental data: ChEMBL document CHEMBL1145382, “Novel ergopeptides as dual ligands for adenosine and dopamine receptors” (J Med Chem, 2007)
Non-standard residues stand in square brackets, D forms with d. Residues, ends and D or L forms follow the SMILES beside them. Phe(4-NO2) = N[C@@H](Cc1ccc([N+](=O)[O-])cc1)C(=O)O; Phe(4-F) = N[C@@H](Cc1ccc(F)cc1)C(=O)O; hCha = N[C@@H](CCC1CCCCC1)C(=O)O

molecular target: T1, Adenosine receptor A1 (Homo sapiens) (UniProt P30542); assay: Displacement of [3H]R-PIA from adenosine A1 receptor in lamb striatum membrane at 50 uM after 1 hr; assay type: cell membranes; settings: Ovis aries, target entry is the homologue from another species
T1 sequence (whole entry): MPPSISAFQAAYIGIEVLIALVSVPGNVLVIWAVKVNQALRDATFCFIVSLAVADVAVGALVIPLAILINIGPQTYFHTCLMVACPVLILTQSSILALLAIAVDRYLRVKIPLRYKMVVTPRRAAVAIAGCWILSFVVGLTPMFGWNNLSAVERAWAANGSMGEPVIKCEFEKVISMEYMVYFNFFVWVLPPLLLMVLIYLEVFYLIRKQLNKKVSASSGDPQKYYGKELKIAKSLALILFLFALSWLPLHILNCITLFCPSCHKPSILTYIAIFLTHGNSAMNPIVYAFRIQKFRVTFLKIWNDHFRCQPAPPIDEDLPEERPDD
In short: (§1)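 Single-concentration screen at 50 µM ergopeptide on lamb striatal membranes (0.5 mg protein/mL), 22 °C, 50 mM Tris-HCl pH 7.4. Radioligands: [3H]SCH 23390 1.2 nM (D1), [3H]YM 09151-2 0.9 nM (D2), [3H]R-PIA 2.2 nM (A1, with MgCl2 and ADA), [3H]CGS 21680 20.1 nM (A2A, with MgCl2 and ADA). Specific binding displaced, after filtration and scintillation counting.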

Question: `CN1C[C@H](C(N)=O)C=C2c3cccc4[nH]cc(c34)C[C@H]21` was tested. Which Activity did it give?
Answer: < 40%

Question: With `CC(=O)N[C@H](C(=O)N[C@@H](CCC1CCCCC1)C(=O)N1CCCC(C(N)=O)C1)C(C)C` (stereo not given in full) as the molecule, how does the Activity read?
Answer: < 40%

Question: Which Activity does the source give for `CC(=O)N[C@@H](Cc1ccc([N+](=O)[O-])cc1)C(=O)N[C@@H](CCC1CCCCC1)C(=O)N1CCCC(C(N)=O)C1` (stereo not given in full) here?
Answer: < 40%

Question: For `CC(=O)N[C@@H](CCC1CCCCC1)C(=O)N[C@H](C(=O)N1CCC[C@H]1C(N)=O)C(C)C` (Ac-[hCha]-Val-Pro-NH2), which Activity is on record?
Answer: < 40%

Question: For `CC(=O)N[C@@H](Cc1ccc([N+](=O)[O-])cc1)C(=O)N[C@@H](Cc1ccc(F)cc1)C(=O)N1CCCC(C(N)=O)C1` (stereo not given in full), which Activity is on record?
Answer: < 40%

Question: For `CC(=O)N[C@H](C(=O)N[C@@H](Cc1ccc([N+](=O)[O-])cc1)C(=O)N1CCC[C@H]1C(N)=O)C(C)C` (Ac-Val-[Phe(4-NO2)]-Pro-NH2), which Activity is on record?
Answer: < 40%

Question: With `CC(=O)N[C@H](C(=O)N[C@@H](CCC1CCCCC1)C(=O)N1c2ccccc2C[C@H]1C(N)=O)C(C)C` as the molecule, how does the Activity read?
Answer: < 40%

Question: Which Activity does the source give for `CC(=O)N[C@@H](CCC1CCCCC1)C(=O)N[C@@H](Cc1ccc(F)cc1)C(=O)N1CCC[C@H]1C(N)=O` (Ac-[hCha]-[Phe(4-F)]-Pro-NH2) here?
Answer: < 40%

Question: For `CC(=O)N[C@@H](Cc1ccc([N+](=O)[O-])cc1)C(=O)N[C@H](C(=O)N1c2ccccc2C[C@H]1C(N)=O)C(C)C`, which Activity is on record?
Answer: < 40%

Question: `CC(=O)N[C@H](C(=O)N[C@@H](Cc1ccc(F)cc1)C(=O)N1CCC[C@H]1C(N)=O)C(C)C` (Ac-Val-[Phe(4-F)]-Pro-NH2) was tested. Which Activity did it give?
Answer: < 40%

molecular target: D(2) dopamine receptor (Homo sapiens) (UniProt P14416); assay: Displacement of [3H]YM 09151-2 from dopamine D2 receptor in lamb striatum membrane at 50 uM after 2 hrs; assay type: cell membranes; settings: Ovis aries, target entry is the homologue from another species; in short: as §1
Sequence (P14416 whole entry): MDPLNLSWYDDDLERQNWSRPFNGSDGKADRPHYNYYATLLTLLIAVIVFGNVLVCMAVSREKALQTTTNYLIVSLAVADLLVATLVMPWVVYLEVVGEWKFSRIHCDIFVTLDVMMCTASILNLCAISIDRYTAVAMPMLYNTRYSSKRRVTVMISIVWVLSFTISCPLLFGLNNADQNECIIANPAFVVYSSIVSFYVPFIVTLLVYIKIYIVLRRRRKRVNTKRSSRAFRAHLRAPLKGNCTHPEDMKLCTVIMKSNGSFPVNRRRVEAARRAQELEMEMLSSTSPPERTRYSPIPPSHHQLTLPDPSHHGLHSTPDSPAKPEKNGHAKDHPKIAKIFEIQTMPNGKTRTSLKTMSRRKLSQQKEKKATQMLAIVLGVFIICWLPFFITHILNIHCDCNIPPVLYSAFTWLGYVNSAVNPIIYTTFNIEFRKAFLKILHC

Question: How did the Activity turn out when `CN1C[C@H](C(N)=O)C=C2c3cccc4[nH]cc(c34)C[C@H]21` was run?
Answer: < 40%

Question: How did the Activity turn out when `CC(=O)N[C@H](C(=O)N[C@@H](CCC1CCCCC1)C(=O)N1CCCC(C(N)=O)C1)C(C)C` (stereo not given in full) was run?
Answer: < 40%

Question: For `CC(=O)N[C@@H](Cc1ccc([N+](=O)[O-])cc1)C(=O)N[C@@H](CCC1CCCCC1)C(=O)N1CCCC(C(N)=O)C1` (stereo not given in full), which Activity is on record?
Answer: < 40%

Question: Which Activity does the source give for `CC(=O)N[C@@H](CCC1CCCCC1)C(=O)N[C@H](C(=O)N1CCC[C@H]1C(N)=O)C(C)C` (Ac-[hCha]-Val-Pro-NH2) here?
Answer: < 40%

Question: For `CC(=O)N[C@@H](Cc1ccc([N+](=O)[O-])cc1)C(=O)N[C@@H](Cc1ccc(F)cc1)C(=O)N1CCCC(C(N)=O)C1` (stereo not given in full), which Activity is on record?
Answer: < 40%

Question: With `CC(=O)N[C@H](C(=O)N[C@@H](Cc1ccc([N+](=O)[O-])cc1)C(=O)N1CCC[C@H]1C(N)=O)C(C)C` (Ac-Val-[Phe(4-NO2)]-Pro-NH2) as the molecule, how does the Activity read?
Answer: < 40%

Question: How did the Activity turn out when `CC(=O)N[C@H](C(=O)N[C@@H](CCC1CCCCC1)C(=O)N1c2ccccc2C[C@H]1C(N)=O)C(C)C` was run?
Answer: < 40%

Question: With `CC(=O)N[C@@H](CCC1CCCCC1)C(=O)N[C@@H](Cc1ccc(F)cc1)C(=O)N1CCC[C@H]1C(N)=O` (Ac-[hCha]-[Phe(4-F)]-Pro-NH2) as the molecule, how does the Activity read?
Answer: < 40%

Question: With `CC(=O)N[C@@H](Cc1ccc([N+](=O)[O-])cc1)C(=O)N[C@H](C(=O)N1c2ccccc2C[C@H]1C(N)=O)C(C)C` as the molecule, how does the Activity read?
Answer: < 40%

Question: Which Activity does the source give for `CC(=O)N[C@H](C(=O)N[C@@H](Cc1ccc(F)cc1)C(=O)N1CCC[C@H]1C(N)=O)C(C)C` (Ac-Val-[Phe(4-F)]-Pro-NH2) here?
Answer: < 40%

molecular target: D(1A) dopamine receptor (Homo sapiens) (UniProt P21728); assay: Displacement of [3H]SCH 23390 from dopamine D1 receptor in lamb striatum membrane at 50 uM after 1 hr; assay type: cell membranes; settings: Ovis aries, target entry is the homologue from another species; in short: as §1
Sequence (P21728 whole entry): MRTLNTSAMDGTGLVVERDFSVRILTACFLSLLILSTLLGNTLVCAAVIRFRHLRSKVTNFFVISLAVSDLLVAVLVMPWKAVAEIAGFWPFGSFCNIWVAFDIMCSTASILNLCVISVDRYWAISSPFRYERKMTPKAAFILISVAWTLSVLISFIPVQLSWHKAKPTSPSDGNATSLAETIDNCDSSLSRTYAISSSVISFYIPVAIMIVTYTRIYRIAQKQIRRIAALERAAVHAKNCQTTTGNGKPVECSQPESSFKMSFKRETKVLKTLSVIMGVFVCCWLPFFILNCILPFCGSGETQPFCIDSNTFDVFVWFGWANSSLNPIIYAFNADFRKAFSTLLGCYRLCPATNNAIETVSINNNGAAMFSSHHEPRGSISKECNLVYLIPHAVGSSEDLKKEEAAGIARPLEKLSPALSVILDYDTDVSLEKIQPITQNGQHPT

Question: With `CN1C[C@H](C(N)=O)C=C2c3cccc4[nH]cc(c34)C[C@H]21` as the molecule, how does the Activity read?
Answer: < 40%

Question: For `CC(=O)N[C@H](C(=O)N[C@@H](CCC1CCCCC1)C(=O)N1CCCC(C(N)=O)C1)C(C)C` (stereo not given in full), which Activity is on record?
Answer: < 40%

Question: How did the Activity turn out when `CC(=O)N[C@@H](Cc1ccc([N+](=O)[O-])cc1)C(=O)N[C@@H](CCC1CCCCC1)C(=O)N1CCCC(C(N)=O)C1` (stereo not given in full) was run?
Answer: < 40%

Question: For `CC(=O)N[C@@H](CCC1CCCCC1)C(=O)N[C@H](C(=O)N1CCC[C@H]1C(N)=O)C(C)C` (Ac-[hCha]-Val-Pro-NH2), which Activity is on record?
Answer: < 40%

Question: With `CC(=O)N[C@@H](Cc1ccc([N+](=O)[O-])cc1)C(=O)N[C@@H](Cc1ccc(F)cc1)C(=O)N1CCCC(C(N)=O)C1` (stereo not given in full) as the molecule, how does the Activity read?
Answer: < 40%

Question: With `CC(=O)N[C@H](C(=O)N[C@@H](Cc1ccc([N+](=O)[O-])cc1)C(=O)N1CCC[C@H]1C(N)=O)C(C)C` (Ac-Val-[Phe(4-NO2)]-Pro-NH2) as the molecule, how does the Activity read?
Answer: < 40%

Question: How did the Activity turn out when `CC(=O)N[C@H](C(=O)N[C@@H](CCC1CCCCC1)C(=O)N1c2ccccc2C[C@H]1C(N)=O)C(C)C` was run?
Answer: < 40%

Question: How did the Activity turn out when `CC(=O)N[C@@H](CCC1CCCCC1)C(=O)N[C@@H](Cc1ccc(F)cc1)C(=O)N1CCC[C@H]1C(N)=O` (Ac-[hCha]-[Phe(4-F)]-Pro-NH2) was run?
Answer: < 40%

Question: For `CC(=O)N[C@@H](Cc1ccc([N+](=O)[O-])cc1)C(=O)N[C@H](C(=O)N1c2ccccc2C[C@H]1C(N)=O)C(C)C`, which Activity is on record?
Answer: < 40%

Question: `CC(=O)N[C@H](C(=O)N[C@@H](Cc1ccc(F)cc1)C(=O)N1CCC[C@H]1C(N)=O)C(C)C` (Ac-Val-[Phe(4-F)]-Pro-NH2) was tested. Which Activity did it give?
Answer: < 40%

molecular target: Adenosine receptor A2a (Homo sapiens, UniProt P29274); assay: Displacement of [3H]CGS 21680 from adenosine A2A receptor in lamb striatum membrane at 50 uM after 2 hrs; assay type: cell membranes; settings: Ovis aries, target entry is the homologue from another species; in short: as §1
Sequence (P29274 whole entry): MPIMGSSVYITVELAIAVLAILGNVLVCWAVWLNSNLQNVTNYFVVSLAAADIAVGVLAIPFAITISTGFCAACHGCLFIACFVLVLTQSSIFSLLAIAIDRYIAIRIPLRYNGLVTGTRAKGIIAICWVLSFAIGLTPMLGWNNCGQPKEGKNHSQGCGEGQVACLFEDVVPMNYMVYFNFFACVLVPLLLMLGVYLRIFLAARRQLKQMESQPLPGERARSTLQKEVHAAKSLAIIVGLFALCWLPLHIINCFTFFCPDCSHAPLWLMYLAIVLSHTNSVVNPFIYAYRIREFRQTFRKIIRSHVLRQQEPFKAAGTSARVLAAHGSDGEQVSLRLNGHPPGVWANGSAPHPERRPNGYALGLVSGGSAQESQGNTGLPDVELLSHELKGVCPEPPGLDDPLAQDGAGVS

Question: For `CN1C[C@H](C(N)=O)C=C2c3cccc4[nH]cc(c34)C[C@H]21`, which Activity is on record?
Answer: < 40%

Question: With `CC(=O)N[C@H](C(=O)N[C@@H](CCC1CCCCC1)C(=O)N1CCCC(C(N)=O)C1)C(C)C` (stereo not given in full) as the molecule, how does the Activity read?
Answer: < 40%

Question: `CC(=O)N[C@@H](Cc1ccc([N+](=O)[O-])cc1)C(=O)N[C@@H](CCC1CCCCC1)C(=O)N1CCCC(C(N)=O)C1` (stereo not given in full) was tested. Which Activity did it give?
Answer: < 40%

Question: How did the Activity turn out when `CC(=O)N[C@@H](CCC1CCCCC1)C(=O)N[C@H](C(=O)N1CCC[C@H]1C(N)=O)C(C)C` (Ac-[hCha]-Val-Pro-NH2) was run?
Answer: < 40%

Question: How did the Activity turn out when `CC(=O)N[C@@H](Cc1ccc([N+](=O)[O-])cc1)C(=O)N[C@@H](Cc1ccc(F)cc1)C(=O)N1CCCC(C(N)=O)C1` (stereo not given in full) was run?
Answer: < 40%

Question: For `CC(=O)N[C@H](C(=O)N[C@@H](Cc1ccc([N+](=O)[O-])cc1)C(=O)N1CCC[C@H]1C(N)=O)C(C)C` (Ac-Val-[Phe(4-NO2)]-Pro-NH2), which Activity is on record?
Answer: < 40%

Question: How did the Activity turn out when `CC(=O)N[C@H](C(=O)N[C@@H](CCC1CCCCC1)C(=O)N1c2ccccc2C[C@H]1C(N)=O)C(C)C` was run?
Answer: < 40%

Question: For `CC(=O)N[C@@H](CCC1CCCCC1)C(=O)N[C@@H](Cc1ccc(F)cc1)C(=O)N1CCC[C@H]1C(N)=O` (Ac-[hCha]-[Phe(4-F)]-Pro-NH2), which Activity is on record?
Answer: < 40%

Question: For `CC(=O)N[C@@H](Cc1ccc([N+](=O)[O-])cc1)C(=O)N[C@H](C(=O)N1c2ccccc2C[C@H]1C(N)=O)C(C)C`, which Activity is on record?
Answer: < 40%

Question: How did the Activity turn out when `CC(=O)N[C@H](C(=O)N[C@@H](Cc1ccc(F)cc1)C(=O)N1CCC[C@H]1C(N)=O)C(C)C` (Ac-Val-[Phe(4-F)]-Pro-NH2) was run?
Answer: < 40%
